This is an account of results in the array DNA melting data of Ke et al. (doi:10.1101/2024.01.08.574731).

Data set [1] in a line: folding enthalpy; higher = less favourable; fluorescence melt of hairpins on a sequencing array, two-state fit. To be noted: sodium 0.088 M. An outline of the steps:
(§1)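 Melting temperature and folding enthalpy were obtained by bootstrapped two-state fitting. Fits used Cy3 fluorescence of library hairpins with annealed Cy3 and quencher oligos on a sequenced MiSeq flow cell, imaged in 50 mM Na-HEPES pH 8.0, 25 mM NaCl in 2.5 °C steps up to 60 °C and normalised to pre-quench Cy3 and control constructs. Four replicates were combined by inverse-variance weighting, and fitted temperatures were raised by 9.35 °C to match UV melts.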

A short description of data set [2]: melting temperature; fluorescence melt of hairpins on a sequencing array, two-state fit, raised by 9.35 °C to match UV melts. To be noted: sodium 0.088 M. The method in brief:
as §1

For the sequence GATCATTAATATGATC ((((((....)))))), the folding enthalpy in data set [1] is -155 kJ/mol. Besides, the Tm in data set [2] stood at 45.5 °C.

For GATCATTAGAATGATC ((((((....)))))), the folding enthalpy in data set [1] was -120 kJ/mol. For the same sequence, the Tm in data set [2] stood at 45.8 °C.

Regarding GATCATTATATGATC ((((((...)))))), in data set [1], the folding enthalpy was -168 kJ/mol. Moreover, the Tm in data set [2] amounted to 48.8 °C.

Regarding GATCATTCAGATGATC ((((((....)))))), in data set [1], the folding enthalpy was -154 kJ/mol. Further, the Tm in data set [2] came to 46.9 °C.

Turning to GATCATTCGTATGATC ((((((....)))))), the folding enthalpy in data set [1] was -139 kJ/mol. Besides, the Tm in data set [2] came to 48.1 °C.

Regarding GATCATTCTTATGATC ((((((....)))))), the folding enthalpy in data set [1] is -171 kJ/mol. Moreover, the Tm in data set [2] worked out at 48.6 °C.

With GATCATTGCAATGATC ((((((....)))))), the folding enthalpy in data set [1] is -187 kJ/mol. For the same sequence, in data set [2], the Tm came to 52.3 °C.

GATCATTGCTATGATC ((((((....)))))): in data set [1], the folding enthalpy is -151 kJ/mol. The Tm in data set [2] came out at 47.8 °C.

Turning to GATCATTGGGATGATC ((((((....)))))), in data set [1], the folding enthalpy was -162 kJ/mol. Moreover, the Tm in data set [2] turned out to be 49.5 °C.

As for GATCATTGTATGATC ((((((...)))))), in data set [1], the folding enthalpy was -129 kJ/mol. The Tm in data set [2] was 49.5 °C.

In the case of GATCATTTAAATGATC ((((((....)))))), in data set [1], the folding enthalpy is -194 kJ/mol. Besides, the Tm in data set [2] is 48.4 °C.

Turning to GATCATTTCAATGATC ((((((....)))))), the folding enthalpy in data set [1] was -177 kJ/mol. Also, the Tm in data set [2] was found to be 52.3 °C.

Take GATCATTTTAATGATC ((((((....)))))): the folding enthalpy in data set [1] is -222 kJ/mol. Besides, the Tm in data set [2] is 53.6 °C.

As for GATCCAAAAATGGATC ((((((....)))))), in data set [1], the folding enthalpy was -111 kJ/mol. Besides, in data set [2], the Tm came to 42.9 °C.

Turning to GATCCAAACCTGGATC ((((((....)))))), the folding enthalpy in data set [1] was -171 kJ/mol. The Tm in data set [2] was determined as 49.8 °C.

Regarding GATCCAAACGTGGATC ((((((....)))))), the folding enthalpy in data set [1] was -156 kJ/mol. Also, the Tm in data set [2] was 49 °C.

Take GATCCAAACTGGATC ((((((...)))))): the folding enthalpy in data set [1] is -180 kJ/mol. Further, the Tm in data set [2] was 50.4 °C.

With GATCCAAATCTGGATC ((((((....)))))), in data set [1], the folding enthalpy is -142 kJ/mol. Also, the Tm in data set [2] stood at 47.4 °C.

For the sequence GATCCAACACTGGATC ((((((....)))))), the folding enthalpy in data set [1] is -180 kJ/mol. Further, the Tm in data set [2] was found to be 48.1 °C.

Turning to GATCCAACCATGGATC ((((((....)))))), the folding enthalpy in data set [1] was -149 kJ/mol. Besides, in data set [2], the Tm was determined as 50 °C.

For the sequence GATCCAACTCTGGATC ((((((....)))))), in data set [1], the folding enthalpy is -129 kJ/mol. The Tm in data set [2] is 49.2 °C.

Turning to GATCCAAGATTGGATC ((((((....)))))), the folding enthalpy in data set [1] was -168 kJ/mol. The Tm in data set [2] came out at 50.3 °C.

With GATCCAAGTATGGATC ((((((....)))))), the folding enthalpy in data set [1] was -153 kJ/mol. In addition, the Tm in data set [2] amounted to 50.3 °C.

On to GATCCAAGTTTGGATC ((((((....)))))), for which the folding enthalpy in data set [1] was -172 kJ/mol. In addition, in data set [2], the Tm came out at 52.1 °C.

Regarding GATCCAATAATGGATC ((((((....)))))), the folding enthalpy in data set [1] was -130 kJ/mol. The Tm in data set [2] came to 47.5 °C.

Turning to GATCCAATCTGGATC ((((((...)))))), the folding enthalpy in data set [1] was -138 kJ/mol. Also, in data set [2], the Tm is 51.8 °C.

On to GATCCACAAGTGGATC ((((((....)))))), for which the folding enthalpy in data set [1] is -161 kJ/mol. Moreover, in data set [2], the Tm stood at 57.9 °C.

Regarding GATCCACAATGGATC ((((((...)))))), the folding enthalpy in data set [1] was -128 kJ/mol. Further, the Tm in data set [2] was found to be 48.3 °C.

As for GATCCACACTGGATC ((((((...)))))), the folding enthalpy in data set [1] is -139 kJ/mol. The Tm in data set [2] was determined as 50.7 °C.

Regarding GATCCACAGGTGGATC ((((((....)))))), the folding enthalpy in data set [1] is -171 kJ/mol. Also, the Tm in data set [2] was found to be 57 °C.

Turning to GATCCACCCGTGGATC ((((((....)))))), the folding enthalpy in data set [1] was -169 kJ/mol. In addition, in data set [2], the Tm was 57.9 °C.

Regarding GATCCACCCTGGATC ((((((...)))))), the folding enthalpy in data set [1] is -141 kJ/mol. In addition, the Tm in data set [2] came to 51 °C.

As for GATCCACGGTGGATC ((((((...)))))), the folding enthalpy in data set [1] is -183 kJ/mol. The Tm in data set [2] stood at 50.6 °C.

On to GATCCACTAATGGATC ((((((....)))))), for which the folding enthalpy in data set [1] was -137 kJ/mol. For the same sequence, the Tm in data set [2] was 49.8 °C.

GATCCACTATTGGATC ((((((....)))))): the folding enthalpy in data set [1] is -171 kJ/mol. Further, the Tm in data set [2] turned out to be 49.8 °C.

Turning to GATCCACTCATGGATC ((((((....)))))), in data set [1], the folding enthalpy was -174 kJ/mol. Moreover, in data set [2], the Tm amounted to 52.5 °C.

On to GATCCACTCCTGGATC ((((((....)))))), for which, in data set [1], the folding enthalpy is -160 kJ/mol. Also, the Tm in data set [2] was 50.3 °C.

For GATCCACTTTTGGATC ((((((....)))))), in data set [1], the folding enthalpy was -145 kJ/mol. In addition, the Tm in data set [2] came out at 50.6 °C.

GATCCAGATGTGGATC ((((((....)))))): the folding enthalpy in data set [1] is -148 kJ/mol. Besides, the Tm in data set [2] was 51.1 °C.

For GATCCAGCAATGGATC ((((((....)))))), the folding enthalpy in data set [1] was -174 kJ/mol. In addition, the Tm in data set [2] stood at 56.8 °C.

For the sequence GATCCAGCCGTGGATC ((((((....)))))), the folding enthalpy in data set [1] was -172 kJ/mol. Further, the Tm in data set [2] amounted to 52.8 °C.

On to GATCCAGCTGTGGATC ((((((....)))))), for which the folding enthalpy in data set [1] was -162 kJ/mol. Further, in data set [2], the Tm came out at 50.3 °C.

As for GATCCAGCTTGGATC ((((((...)))))), the folding enthalpy in data set [1] was -138 kJ/mol. Further, the Tm in data set [2] was determined as 52 °C.

GATCCAGGAAACTGGGTC ((.((((....)))).)): the folding enthalpy in data set [1] is -125 kJ/mol. Besides, the Tm in data set [2] turned out to be 49.9 °C.

Take GATCCAGGCATGGATC ((((((....)))))): in data set [1], the folding enthalpy is -191 kJ/mol. In data set [2], the Tm was 57.8 °C.

For the sequence GATCCAGGTGTGGATC ((((((....)))))), the folding enthalpy in data set [1] is -187 kJ/mol. Moreover, in data set [2], the Tm turned out to be 52 °C.

GATCCAGTCATGGATC ((((((....)))))): the folding enthalpy in data set [1] was -166 kJ/mol. The Tm in data set [2] is 58.3 °C.

With GATCCAGTCTTGGATC ((((((....)))))), the folding enthalpy in data set [1] is -182 kJ/mol. In addition, the Tm in data set [2] is 53.5 °C.

For the sequence GATCCAGTGATGGATC ((((((....)))))), in data set [1], the folding enthalpy is -147 kJ/mol. Further, the Tm in data set [2] was 56.6 °C.

Take GATCCAGTGTGGATC ((((((...)))))): the folding enthalpy in data set [1] was -138 kJ/mol. Besides, the Tm in data set [2] was determined as 51.6 °C.

GATCCATAGCTGGATC ((((((....)))))): the folding enthalpy in data set [1] is -140 kJ/mol. In data set [2], the Tm came to 49.2 °C.

GATCCATAGTTGGATC ((((((....)))))): the folding enthalpy in data set [1] is -139 kJ/mol. Besides, the Tm in data set [2] is 50.6 °C.

In the case of GATCCATCAATGGATC ((((((....)))))), in data set [1], the folding enthalpy was -184 kJ/mol. For the same sequence, the Tm in data set [2] came out at 52.3 °C.

For the sequence GATCCATCCTGGATC ((((((...)))))), the folding enthalpy in data set [1] was -180 kJ/mol. For the same sequence, the Tm in data set [2] is 52.7 °C.

As to GATCCATCTATGGATC ((((((....)))))), the folding enthalpy in data set [1] was -164 kJ/mol. Also, the Tm in data set [2] was determined as 55.8 °C.

Regarding GATCCATCTTTGGATC ((((((....)))))), the folding enthalpy in data set [1] is -157 kJ/mol. For the same sequence, the Tm in data set [2] was 52.6 °C.

For GATCCATGCCTGGATC ((((((....)))))), in data set [1], the folding enthalpy was -151 kJ/mol. Besides, in data set [2], the Tm came out at 51.6 °C.
